Legend:
[1] = tested on: Trypanosoma cruzi; assay: Antiparasitic activity against epimastigote stage of Trypanosoma cruzi infected in Vero cells assessed as parasite growth inhibition […] by hemocytometery; format: functional, organism-based
How it was run: (§1)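 Exponential-phase T. cruzi Sylvio X10 epimastigotes (LIT medium with hiFCS) or L. (L.) infantum MHOM/BR/74/PP75 promastigotes (RPMI 1640, hemin, HEPES, 10% hiFCS) were exposed to threefold serial dilutions (0.3–300 µg/mL) for 72 h at 28 °C. Viable parasites were counted by hemocytometer with 0.25% eosin yellow. IC50 came from sigmoidal regression, given as mean ± SD.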

[2] = Selectivity index, ratio of CC50 for African green monkey Vero cells to IC50 for epimastigote stage of Trypanosoma cruzi; format: functional
How it was run: (§2)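 Selectivity index was calculated as CC50 in Vero (T. cruzi) or THP-1 (L. infantum) cells divided by parasite IC50. Both values came from 72 h mammalian-cell MTT assays and the parasite assays; SI ≥ 3 was defined as parasite-selective.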

[3] = tested on: Trypanosoma cruzi; assay: Antiparasitic activity against amastigote stage of Trypanosoma cruzi infected in Vero cells assessed as parasite growth inhibition after 24 hrs by hemocytometery; format: functional, organism-based
How it was run: (§3)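 Host cells were Vero for T. cruzi (infected with tissue-derived trypomastigotes) and THP-1 (PMA-transformed, 10 ng/mL) for L. (L.) infantum (infected with late-phase promastigotes), at 1:10 cell:parasite for 24 h. Serial dilutions were given as two doses, the second on day 3 with a medium change. Read-out was % infected cells on methanol-fixed, Giemsa-stained slides (300 cells). IC50 came from sigmoidal regression; experiments in duplicate, concentrations in triplicate.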

[4] = Selectivity index, ratio of CC50 for African green monkey Vero cells to IC50 for amastigote stage of Trypanosoma cruzi; format: functional; how it was run: as §2
[5] = tested on: Leishmania infantum; assay: Antiparasitic activity against amastigote stage of Leishmania infantum infected in THP1 cells assessed as parasite growth inhibition after 24 hrs by hemocytometery; format: functional, organism-based, THP-1; how it was run: as §3
[6] = Cytotoxicity against African green monkey Vero cells; format: cell-based; conditions: chlorocebus sabaeus
How it was run: (§4)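 Vero monolayers or THP-1 cells (made adherent with 10 ng/mL PMA), in RPMI 1640 with 10% hiFCS, were exposed to compound (0.3–300 µg/mL) for 72 h at 37 °C, 5% CO2. Viability was measured by MTT, with formazan dissolved in DMSO and read at 580 nm. % cytotoxicity was calculated against untreated cells; CC50 came from sigmoidal regression, given as mean ± SD.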

[7] = Selectivity index, ratio of CC50 for human THP1 cells to IC50 for promastigote stage of Leishmania infantum; format: functional, THP-1; how it was run: as §2
[8] = Cytotoxicity against human THP1 cells; format: cell-based; conditions: THP-1 cells; how it was run: as §4
[9] = tested on: Leishmania infantum; assay: Antiparasitic activity against promastigote stage of Leishmania infantum assessed as parasite growth inhibition after 72 hrs by hemocytometery
[10] = tested on: Leishmania infantum; assay: Antiparasitic activity against promastigote stage of Leishmania infantum infected in THP1 cells assessed as parasite growth inhibition […] by hemocytometery; format: functional, organism-based; conditions: THP-1; how it was run: as §1
[11] = Trypanosoma cruzi, Vero, 24 h, read-out: IC50
[12] = Leishmania infantum, THP-1, 24 h, read-out: IC50

SMILES | IC50 [1] | IC50 [3, 11] | Selectivity Index [2] | Selectivity Index [4] | IC50 [5, 12] | CC50 [6] | Selectivity Index [7] | CC50 [8] | IC50 [9] | IC50 [10] | IC50 ([3]; vero) | IC50 ([5]; thp-1)
O=[N+]([O-])c1ccc([C@@H]2C[C@H]3Cc4cc(F)ccc4N2O3)o1 (racemic) | 29.7 µM | 284 µM | 14.2 | 1.5 | > 115 µM | 422 µM | 50.4 | 539 µM | 10.7 µM | – | – | –
O[C@@H]1Cc2cc(OC(F)(F)F)ccc2N[C@H](c2cccs2)C1 | 87.8 µM | > 101 µM | 0.2 | – | > 101 µM | 20.4 µM | 4.4 | 61.5 µM | – | 13.8 µM | – | –
Cc1ccc([C@@H]2C[C@H]3Cc4cc(OC(F)(F)F)ccc4N2O3)o1 (racemic) | 89.2 µM | 212 µM | 4.6 | 2 | > 308 µM | 414 µM | 16.3 | 176 µM | 10.8 µM | – | – | –
Cc1ccsc1[C@@H]1C[C@H]2Cc3cc(Cl)ccc3N1O2 (racemic) | 11.7 µM | 99 µM | 15.6 | 1.9 | > 344 µM | 183 µM | 7.7 | 250 µM | 32.3 µM | – | – | –
Brc1ccc([C@@H]2C[C@H]3Cc4ccccc4N2O3)s1 (racemic) | 62.2 µM | 137 µM | 28.9 | 13.2 | > 312 µM | 1800 µM | 34.7 | 1250 µM | 36.1 µM | – | – | –
Cc1ccsc1[C@@H]1C[C@H](O)Cc2cc(OC(F)(F)F)ccc2N1 (relative stereo) | 10.7 µM | – | 2.5 | – | > 97.1 µM | 26.7 µM | 5.5 | 89.7 µM | – | 16.4 µM | ND(toxic) | –
Cc1ccc([C@@H]2C[C@H]3Cc4cc(Cl)ccc4N2O3)o1 (racemic) | 46.2 µM | 312 µM | 25.1 | 3.7 | > 130 µM | 1160 µM | 19.6 | 374 µM | 19.1 µM | – | – | –
FC(F)(F)Oc1ccc2c(c1)C[C@@H]1C[C@@H](c3cccs3)N2O1 (racemic) | 143 µM | 73.9 µM | >2.1 | >4.1 | > 306 µM | > 306 µM | >1.2 | > 306 µM | 256 µM | – | – | –
Cc1ccc([C@@H]2C[C@H](O)Cc3cc(F)ccc3N2)o1 (relative stereo) | 115 µM | > 383 µM | 7.2 | – | > 383 µM | 823 µM | >8.1 | > 1150 µM | – | 141 µM | – | –
Cc1ccc([C@@H]2C[C@H]3Cc4cc(Cl)ccc4N2O3)s1 (racemic) | 24.8 µM | 101 µM | 46.1 | 11.3 | > 344 µM | 1140 µM | >63.8 | > 2060 µM | 32.3 µM | – | – | –
Fc1ccc2c(c1)C[C@@H]1C[C@@H](c3ccco3)N2O1 (racemic) | 47.7 µM | 70.1 µM | >8.6 | >5.8 | > 136 µM | > 408 µM | >14.7 | > 1220 µM | 83.2 µM | – | – | –
Cc1ccsc1[C@@H]1C[C@H]2Cc3cc(OC(F)(F)F)ccc3N1O2 (racemic) | 47.2 µM | 202 µM | 1.3 | 0.3 | > 293 µM | 61.7 µM | >153.9 | > 1760 µM | 11.4 µM | – | – | –
Fc1ccc2c(c1)C[C@@H]1C[C@@H](c3ccc(Br)s3)N2O1 (racemic) | 34.7 µM | 54.6 µM | >8.5 | >5.4 | > 295 µM | > 295 µM | >40.6 | > 295 µM | 7.3 µM | – | – | –
Cc1ccc([C@@H]2C[C@H]3Cc4cc(F)ccc4N2O3)s1 (racemic) | 30.9 µM | > 364 µM | 30.6 | – | > 121 µM | 944 µM | 2.5 | 234 µM | 92 µM | – | – | –
CC1CS(=O)(=O)CCN1/N=C/c1ccc([N+](=O)[O-])o1 (centres undefined) [NIFURTIMOX] | 4 µM | 1.6 µM | 17 | 43 | – | 67.5 µM | – | – | – | – | – | –
O[C@@H]1Cc2cc(OC(F)(F)F)ccc2N[C@H](c2ccoc2)C1 (relative stereo) | 602 µM | > 106 µM | 0.2 | – | > 106 µM | 95.4 µM | 10.7 | 460 µM | 43.1 µM | – | – | –

More lines, main results first:

IC50 [1] | IC50 [3, 11] | SMILES | Selectivity Index [2] | Selectivity Index [4] | IC50 [5, 12] | CC50 [6] | Selectivity Index [7] | CC50 [8] | IC50 [9] | IC50 [10] | IC50 ([3]; vero) | IC50 ([5]; thp-1)
22.8 µM | 131 µM | Cc1ccc([C@@H]2C[C@H](O)Cc3ccccc3N2)s1 (relative stereo) | 41.9 | 7.3 | > 128 µM | 956 µM | 5.5 | 608 µM | 111 µM | – | – | –
884 µM | > 436 µM | O[C@@H]1Cc2ccccc2N[C@H](c2ccco2)C1 (relative stereo) | >1.5 | – | > 436 µM | > 1310 µM | 0.3 | 236 µM | – | 696 µM | – | –
65.7 µM | – | Cc1ccc([C@@H]2C[C@H](O)Cc3cc(OC(F)(F)F)ccc3N2)s1 (relative stereo) | 0.4 | – | – | 23.9 µM | 8.6 | 98 µM | – | 11.3 µM | ND(toxic) | ND(toxic)
120 µM | > 411 µM | Cc1ccc([C@@H]2C[C@H](O)Cc3ccccc3N2)o1 (relative stereo) | 3.1 | – | > 411 µM | 370 µM | 1.4 | 262 µM | – | 189 µM | – | –
147 µM | 91.5 µM | Cc1ccc([C@@H]2C[C@H]3Cc4ccccc4N2O3)s1 (racemic) | 6 | 9.6 | > 389 µM | 878 µM | 9.6 | 497 µM | 52 µM | – | – | –
95.1 µM | > 119 µM | O[C@@H]1Cc2cc(Cl)ccc2N[C@H](c2cccs2)C1 (relative stereo) | 1.7 | – | > 119 µM | 164 µM | 2.3 | 115 µM | 49.5 µM | – | – | –
47.9 µM | 41.5 µM | Cc1ccsc1[C@@H]1C[C@H](O)Cc2cc(Cl)ccc2N1 (relative stereo) | 4.2 | 4.8 | > 341 µM | 200 µM | 2.5 | 181 µM | 72.9 µM | – | – | –
